Experimental data reported in ChEMBL document CHEMBL1649117, “GRL-02031, a novel nonpeptidic protease inhibitor (PI) containing a stereochemically defined fused cyclopentanyltetrahydrofuran potent against multi-PI-resistant human immunodeficiency virus type 1 in vitro” (Antimicrob Agents Chemother, 2009).

Key:
[1] = system: Human immunodeficiency virus 1; experiment: Antiviral activity against HIV1 ERS104pre infected in human PHA-PBC assessed as inhibition of p24 Gag protein production by ELISA; format: functional, organism-based; details: Human immunodeficiency virus 1, ERS104pre
Method in brief: (§1)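 Phytohemagglutinin-stimulated PBMs (10^6/ml) infected with 50 TCID50s of each primary isolate, cultured with or without drug in 10-fold serial dilutions. On day 7, supernatant p24 Gag was measured by automated chemiluminescent enzyme immunoassay. Triplicate.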

[2] = system: Human immunodeficiency virus 1; experiment: Antiviral activity against HIV1 G harboring L10I/V11I/T12E/I15V/L19I/R41K/M46L/L63P/A71T/V82A/L90M in protease encoding region infected in human PHA-PBC assessed as inhibition of p24 Gag protein production by ELISA; format: functional, organism-based; details: Human immunodeficiency virus 1, G
Method in brief: (§2)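 Phytohemagglutinin-stimulated PBMs (10^6/ml) infected with 50 TCID50s of each primary isolate, cultured with or without drug in 10-fold serial dilutions. On day 7, supernatant p24 Gag was measured by automated chemiluminescent enzyme immunoassay. […] Triplicate.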

[3] = system: Human immunodeficiency virus 1; experiment: Antiviral activity against HIV1 A harboring L10I/I15V/E35D/N37E/K45R/I54V/L63P/A71V/V82T/L90M/I93L/C95F in protease encoding region infected in human PHA-PBC assessed as inhibition of p24 Gag protein production by ELISA; format: functional, organism-based; details: Human immunodeficiency virus 1, A; method in brief: as §1
[4] = system: Human immunodeficiency virus 1; experiment: Ratio of EC50 for HIV1 A harboring L10I/I15V/E35D/N37E/K45R/I54V/L63P/A71V/V82T/L90M/I93L/C95F in protease encoding region to EC50 for HIV1 ERS104pre; format: functional
[5] = system: Human immunodeficiency virus 1; experiment: Antiviral activity against HIV1 B harboring L10I/I15V/E35D/N37E/K45R/I54V/L63P/A71V/V82T/L90M/I93L/C95F in protease encoding region infected in human PHA-PBC assessed as inhibition of p24 Gag protein production by ELISA; format: functional, organism-based; details: Human immunodeficiency virus 1, B; method in brief: as §2
[6] = system: Human immunodeficiency virus 1; experiment: Antiviral activity against HIV1 MOKW infected in human PHA-PBC assessed as inhibition of p24 Gag protein production by ELISA; format: functional, organism-based; details: Human immunodeficiency virus 1, MOKW; method in brief: as §2
[7] = system: Human immunodeficiency virus 1; experiment: Ratio of EC50 for HIV1 C harboring L10I/I15V/K20R/L24I/M36I/M46L/I54V/I62V/L63P/K70Q/V82A/L89M in protease encoding region to EC50 for HIV1 ERS104pre; format: functional
[8] = system: Human immunodeficiency virus 1; experiment: Antiviral activity against HIV1 C harboring L10I/I15V/K20R/L24I/M36I/M46L/I54V/I62V/L63P/K70Q/V82A/L89M in protease encoding region infected in human PHA-PBC assessed as inhibition of p24 Gag protein production by ELISA; format: functional, organism-based; details: Human immunodeficiency virus 1, C; method in brief: as §2
[9] = system: Human immunodeficiency virus 1; experiment: Ratio of EC50 for HIV1 B harboring L10I/I15V/E35D/N37E/K45R/I54V/L63P/A71V/V82T/L90M/I93L/C95F in protease encoding region to EC50 for HIV1 ERS104pre; format: functional
[10] = system: Human immunodeficiency virus 1; experiment: Antiviral activity against HIV1 JSL harboring L10I/L24I/L33F/E35D/M36I/N37S/M46L/I54V/R57K/I62V/L63P/A71V/G73S/82A in protease encoding region infected in human PHA-PBC assessed as inhibition of p24 Gag protein production by ELISA; format: functional, organism-based; details: Human immunodeficiency virus 1, JSL; method in brief: as §2
[11] = system: Human immunodeficiency virus 1; experiment: Ratio of EC50 for HIV1 TM harboring L10I/K14R/R41K/M46L/I54V/L63P/A71V/V82A/L90M/I93L in protease encoding region to EC50 for HIV1 ERS104pre; format: functional
Method in brief: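 PHA-stimulated PBMs (10^6/ml) infected with 50 TCID50s of primary HIV-1 isolate and cultured with 10-fold serial drug dilutions. Day 7 supernatant p24 Gag measured by chemiluminescent enzyme immunoassay. […] Triplicate. Ratio is resistant isolate EC50 over reference isolate EC50.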

[12] = system: Human immunodeficiency virus 1; experiment: Ratio of EC50 for HIV1 JSL harboring L10I/L24I/L33F/E35D/M36I/N37S/M46L/I54V/R57K/I62V/L63P/A71V/G73S/82A in protease encoding region to EC50 for HIV1 ERS104pre; format: functional
[13] = system: Human immunodeficiency virus 1; experiment: Ratio of EC50 for HIV1 MM harboring L10I/K43T/M46L/I54V/L63P/A71V/V82A/L90M/Q92K in protease encoding region infected to EC50 for HIV1 ERS104pre; format: functional
[14] = system: Human immunodeficiency virus 1; experiment: Antiviral activity against HIV1 TM harboring L10I/K14R/R41K/M46L/I54V/L63P/A71V/V82A/L90M/I93L in protease encoding region infected in human PHA-PBC assessed as inhibition of p24 Gag protein production by ELISA; format: functional, organism-based; details: Human immunodeficiency virus 1, TM; method in brief: as §2
[15] = system: Human immunodeficiency virus 1; experiment: Ratio of EC50 for HIV1 G harboring L10I/V11I/T12E/I15V/L19I/R41K/M46L/L63P/A71T/V82A/L90M in protease encoding region to EC50 for HIV1 ERS104pre; format: functional
[16] = system: Human immunodeficiency virus 1; experiment: Antiviral activity against HIV1 MM harboring L10I/K43T/M46L/I54V/L63P/A71V/V82A/L90M/Q92K in protease encoding region infected in human PHA-PBC assessed as inhibition of p24 Gag protein production by ELISA; format: functional, organism-based; details: Human immunodeficiency virus 1, MM; method in brief: as §2

With `Cc1cn([C@H]2C[C@H](N=[N+]=[N-])[C@@H](CO)O2)c(=O)[nH]c1=O` [ZIDOVUDINE] as the compound, how does the EC50 [1] read?
Its EC50 is 5 nM.

What about the EC50 [2] of the same compound?
Its EC50 is 600 nM.

And the EC50 [3]?
Its EC50 is 120 nM.

And the “Ratio EC50” value [4]?
Its value is 24.

And the EC50 [5]?
The EC50 was greater than 1000 nM.

What about the EC50 [6] of the same compound?
The EC50 was 16 nM.

What about the “Ratio EC50” value [7] of the same compound?
The value was 56.

And the EC50 [8]?
The EC50 was 280 nM.

What about the “Ratio EC50” value [9] of the same compound?
The value was 200.

What about the EC50 [10] of the same compound?
The EC50 was 180 nM.

What about the “Ratio EC50” value [11] of the same compound?
Its value is 178.

And the “Ratio EC50” value [12]?
Its value is 36.

What about the “Ratio EC50” value [13] of the same compound?
The value was 90.

What about the EC50 [14] of the same compound?
Its EC50 is 890 nM.

And the “Ratio EC50” value [15]?
Its value is greater than 120.

What about the EC50 [16] of the same compound?
The EC50 was 450 nM.
